{
  "source": "ChEMBL document CHEMBL4765441",
  "about": "“Design, synthesis and anti-cancer activity of pyrrole-imidazole polyamides through target-downregulation of c-kit gene expression” (Eur J Med Chem, 2020)",
  "key": {"dsDNA [1]": {"system": "dsDNA", "assay": "Binding affinity to 5'-AGGGGAGGCGAGGAGGGGCGTGGCCGG-3'/3'-TCCCCTCCGCTCCTCCCCGCACCGGCC-5' dsDNA (unknown origin) at 1:2 DNA:compound ratio by SYBR GOLD staining based EMSA", "assay_type": "nucleic-acid assay", "settings": "Homo sapiens", "summary_of_the_method": "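Target 27-bp c-kit promoter duplex, annealed at 95 °C, then incubated overnight with or without compound in pH 7.4 buffer (10 mM Tris-HCl, 10 mM KCl, 0.1 mM EDTA). Mixtures run on 16% native polyacrylamide gel at 150 V for 3 h. Gels stained with SYBR Gold for 30 min and imaged on a gel documentation system.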"}, "A549 [2]": {"system": "A549", "assay": "Antiproliferative activity against human A549 cells assessed as reduction in cell viability incubated for 48 hrs by xCELLigence RTCA", "assay_type": "functional, cell-based", "settings": "A549, 48 h"}, "SGC-7901 [3]": {"system": "SGC-7901", "assay": "Induction of apoptosis in human SGC7901 cells assessed as viable cells at 15 uM incubated for 36 hrs by Annexin V-FITC/propidium iodide staining-based flow cytometric analysis (reference value: 93.2 %)", "assay_type": "functional", "settings": "read-out: Activity"}, "SGC-7901 [4]": {"system": "SGC-7901", "assay": "Induction of apoptosis in human SGC7901 cells assessed as late apoptotic cells at 15 uM incubated for 36 hrs by Annexin V-FITC/propidium iodide staining-based flow cytometric analysis (reference value: 3.69 %)", "assay_type": "functional"}, "A549 [5]": {"system": "A549", "assay": "Induction of apoptosis in human A549 cells assessed as late apoptotic cells at 7.5 uM incubated for 36 hrs by Annexin V-FITC/propidium iodide staining-based flow cytometric analysis (reference value: 0.41 %)", "assay_type": "functional"}, "A549 [6]": {"system": "A549", "assay": "Induction of apoptosis in human A549 cells assessed as viable cells at 15 uM incubated for 36 hrs by Annexin V-FITC/propidium iodide staining-based flow cytometric analysis (reference value: 97.9 %)", "assay_type": "functional", "settings": "read-out: Activity"}, "dsDNA [7]": {"system": "dsDNA", "assay": "Binding affinity to 5'-AGGGGAGGCGAGGAGGGGCGTGGCCGG-3'/3'-TCCCCTCCGCTCCTCCCCGCACCGGCC-5' dsDNA (unknown origin) by circular dichroism spectroscopic analysis", "assay_type": "nucleic-acid assay", "settings": "Homo sapiens", "summary_of_the_method": "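Target duplex annealed at 95 °C, held 24 h in pH 7.0 buffer (10 mM sodium cacodylate, 100 mM NaCl, 0.5% DMSO), then degassed. Compound titrated in at compound:DNA ratios 0.0–3.0, room temperature, 15 min equilibration per addition. CD read 225–400 nm in a 5 mm quartz cell at 100 nm/min, 5.0 nm bandwidth. Average of three parallel runs.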"}},
  "note": "Calls of active or inactive are those of the source. No cut-off for these calls is given here.",
  "data": [
    {"smiles": "CC(=O)Nc1cn(C)c(C(=O)Nc2cn(C)c(C(=O)Nc3cc(C(=O)Nc4cn(C)c(C(=O)NCCC(=O)Nc5cn(C)c(C(=O)Nc6cn(C)c(C(=O)NCC[C@@H](N)C(=O)Nc7cc(C(=O)Nc8cc(C(=O)NC[C@@H](O)CC(=O)Nc9cc(C(=O)Nc%10cn(C)c(C(=O)Nc%11cc(C(=O)Nc%12cc(C(=O)NCCC(=O)NCCCN(C)C)n(C)c%12)n(C)c%11)n%10)n(C)c9)n(C)c8)n(C)c7)n6)n5)n4)n(C)c3)n2)n1.Cl.Cl", "values": [
      {"measurement": "Activity", "setting": "dsDNA [1]", "value": "Active"},
      {"measurement": "IC50", "setting": "A549 [2]", "value": 5.97, "unit": "µM"},
      {"measurement": "viability at 15 µM", "setting": "SGC-7901 [3]", "value": 43.6, "unit": "%"},
      {"measurement": "Activity", "setting": "SGC-7901 [4]", "value": 12.8, "unit": "%"},
      {"measurement": "Activity", "setting": "A549 [5]", "value": 14.1, "unit": "%"},
      {"measurement": "viability at 15 µM", "setting": "A549 [6]", "value": 51.4, "unit": "%"},
      {"measurement": "Activity", "setting": "dsDNA [7]", "value": "Active"}
    ]}
  ]
}
